Source: ChEMBL document CHEMBL4680252, “Anti-norovirus activity of C7-modified 4-amino-pyrrolo[2,1-f][1,2,4]triazine C-nucleosides” (Eur J Med Chem, 2020)

What was measured:
[1] = Inhibition of human Norovirus RNA-dependent RNA polymerase assessed as decrease in GTP incorporation incubated for 10 mins by scintillation counting method
[2] = Inhibition of mouse Norovirus RNA-dependent RNA polymerase assessed as decrease in GTP incorporation incubated for 10 mins by scintillation counting method
[3] = Antiviral activity against murine Norovirus GV.1 infected in mouse RAW264.7 cells assessed as reduction in plaque formation incubated for 48 hrs by qRT-PCR analysis; format: functional, cell-based; conditions: GV.1, RAW264.7, 48 h
[4] = Inhibition of recombinant Norovirus GII.4 C-terminal His6-tagged RNA-dependent RNA polymerase in Escherichia coli assessed as decrease in GTP incorporation incubated for 10 mins by scintillation counting method
[5] = Cytotoxicity against mouse RAW264.7 cells assessed as reduction in cell viability incubated for 3 days by MTS assay; format: cell-based; conditions: time 3 day
Summary of the method: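 Uninfected RAW 264.7 cells were exposed for 3 days to the same compound concentrations used in the MNV assay, then MTS read-out. Viability was expressed as % of untreated cells, and CC₅₀ is the concentration that reduced viable cells by 50%.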

[6] = Antiviral activity against murine Norovirus infected in mouse RAW264.7 cells assessed as reduction in virus-induced cytopathic effect incubated for 72 hrs by MTS assay; format: functional, cell-based; conditions: RAW264.7, 72 h
Summary of the method: (§1)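 RAW 264.7 cells (1 × 10⁴/well) infected with MNV-1.CW1 at MOI 0.001 alongside a compound dilution series (0.023–50 or 100 µg/mL; 8 concentrations). Incubated 3 days until CPE was complete in untreated infected wells. MTS/PMS added, OD read at 498 nm after 2 h. %CPE reduction taken against uninfected and infected untreated controls; EC₅₀ is 50% protection from CPE.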

[7] = Selectivity index, ratio of CC50 for mouse RAW264.7 cells to EC50 for antiviral activity against murine Norovirus infected in mouse RAW264.7 cells; format: toxicity, cell-based; conditions: read-out: Ratio CC50/EC50
Summary of the method: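 Ratio of CC₅₀ (MTS, uninfected RAW 264.7, 3 days) to EC₅₀ (MNV CPE-reduction MTS assay in RAW 264.7, 3 days), calculated as CC₅₀/EC₅₀.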

Norovirus [8] = experiment: Antiviral activity against human Norovirus; format: functional
Norovirus [9] = experiment: Antiviral activity against human Norovirus GI.1 infected in human HGT-1 cells assessed as reduction in virus replication incubated for 72 hrs by qRT-PCR analysis; format: functional, cell-based; conditions: GI.1, HGT-1, 72 h
Summary of the method: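 HGT-1 cells stably carrying the GI.1 HuNoV replicon were seeded at 5,000/well in complete DMEM without G418. Serial compound dilutions were added after 24 h, followed by 72 h incubation and a PBS wash. Intracellular replicon RNA was quantified by qRT-PCR, normalised to β-actin by the Pfaffl method with per-run efficiencies. EC₅₀ is 50% reduction of relative replicon RNA.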

Norovirus [10] = experiment: Antiviral activity against human Norovirus infected in BJAB cells assessed as reduction in viral replication incubated for 3 days by qRT-PCR analysi; format: functional, cell-based; conditions: 72 h
[11] = Antiviral activity against murine Norovirus infected in mouse RAW264.7 cells assessed as reduction in virus-induced cytopathic effect incubated for 3 days by MTS assay; format: functional, cell-based; conditions: RAW264.7, 72 h; summary of the method: as §1

Q: What does the source list for O=C(Nc1cccc(C(=O)Nc2ccc(S(=O)(=O)O)c3cc(S(=O)(=O)O)cc(S(=O)(=O)O)c23)c1)Nc1cccc(C(=O)Nc2ccc(S(=O)(=O)O)c3cc(S(=O)(=O)O)cc(S(=O)(=O)O)c23)c1?
A: IC50 [1]: 0.071 µM; IC50 [2]: 0.2 µM

Q: With O=C(O)c1[nH]nnc1-c1ccccc1 as the molecule, how does the EC50 [3] read?
A: The EC50 was 34.5 µM.

Q: What about the IC50 [4] of the same molecule?
A: The IC50 was 9.2 µM.

Q: What does the source list for C[C@@]1(O)[C@H](O)[C@@H](CO)O[C@H]1c1ccc2c(N)ncnn12?
A: CC50 at 72 h [5]: 23.7 µM; EC50 [6]: 11.1 µM; selectivity ratio [7]: 2

Q: Which EC50 (Norovirus [8]) does the source give for C[C@@]1(F)[C@H](O)[C@@H](CO)O[C@H]1n1ccc(N)nc1=O here?
A: Its EC50 is 3.2 µM.

Q: What does the source list for C[C@@]1(O)[C@H](O)[C@@H](CO)O[C@H]1c1cc(Cl)c2c(N)ncnn12?
A: CC50 at 72 h [5]: 4.78 µM; EC50 [6]: > 4 µM

Q: With Cc1nc(-c2ccccc2)sc1C(=O)Nc1sc2c(c1C#N)CCC2 as the molecule, how does the EC50 [3] read?
A: Its EC50 is 4.8 µM.

Q: What about the IC50 [4] of the same molecule?
A: Its IC50 is 5 µM.

Q: With Nc1ncnn2c([C@@H]3O[C@H](CO)[C@@H](O)[C@H]3O)ccc12 as the molecule, how does the CC50 at 72 h [5] read?
A: The CC50 at 72 h was 0.14 µM.

Q: And the EC50 (Norovirus [9])?
A: Its EC50 is 0.015 µM.

Q: And the EC50 [6]?
A: Its EC50 is 0.007 µM.

Q: What about the selectivity ratio [7] of the same molecule?
A: Its selectivity ratio is 20.

Q: Which results are given for C[C@@]1(O)[C@H](O)[C@@H](CO)O[C@H]1n1ccc(N)nc1=O?
A: EC50 (Norovirus [8]): 8.2 µM; EC50 (Norovirus [10]): 0.3 µM; EC50 [11]: 2 µM

Q: Which CC50 at 72 h [5] does the source give for Nc1ncnn2c([C@@H]3O[C@H](CO)[C@@H](O)[C@H]3O)cc(Br)c12 here?
A: Its CC50 at 72 h is 0.45 µM.

Q: And the EC50 (Norovirus [9])?
A: The EC50 was > 10 µM.

Q: And the EC50 [6]?
A: Its EC50 is 0.024 µM.

Q: And the selectivity ratio [7]?
A: Its selectivity ratio is 19.

Q: For Nc1ncnn2c([C@H]3O[C@@H](CO)[C@H](O)[C@@H]3O)cc(Cl)c12, which CC50 at 72 h [5] is on record?
A: Its CC50 at 72 h is > 100 µM.

Q: And the EC50 [6]?
A: The EC50 was > 100 µM.

Q: Which results are given for Nc1ncnn2c([C@H]3O[C@@H](CO)[C@H](O)[C@@H]3O)ccc12?
A: CC50 at 72 h [5]: > 100 µM; EC50 [6]: > 100 µM

Q: Which results are given for Nc1ncnn2c([C@@H]3O[C@H](CO)[C@@H](O)[C@H]3O)cc(Cl)c12?
A: CC50 at 72 h [5]: > 0.01 µM; EC50 (Norovirus [9]): > 10 µM; EC50 [6]: 0.007 µM; selectivity ratio [7]: > 1

Q: With C[C@H](NP(=O)(N[C@@H](C)C(=O)OCc1ccccc1)OC[C@H]1O[C@@H](c2cc(Cl)c3c(N)ncnn23)[C@H](O)[C@@H]1O)C(=O)OCc1ccccc1 as the molecule, how does the CC50 at 72 h [5] read?
A: The CC50 at 72 h was > 10 µM.

Q: What about the EC50 [6] of the same molecule?
A: The EC50 was > 10 µM.

Q: What does the source list for Nc1ncnn2c([C@@H]3O[C@H](CO)[C@@H](O)[C@H]3O)cc(I)c12?
A: CC50 at 72 h [5]: 0.78 µM; EC50 (Norovirus [9]): > 10 µM; EC50 [6]: 0.035 µM; selectivity ratio [7]: 22

Q: For Nc1ncnc2c1c(Cl)cn2[C@@H]1O[C@H](CO)[C@@H](O)[C@H]1O, which CC50 at 72 h [5] is on record?
A: The CC50 at 72 h was 2.53 µM.

Q: What about the EC50 [6] of the same molecule?
A: Its EC50 is > 2 µM.

Q: For NC(=O)c1ncn([C@@H]2O[C@H](CO)[C@@H](O)[C@H]2O)n1 [RIBAVIRIN], which EC50 (Norovirus [8]) is on record?
A: Its EC50 is 43 µM.

Q: With Cc1ccc(C(=O)Nc2ccc(S(=O)(=O)O)c3cc(S(=O)(=O)O)cc(S(=O)(=O)O)c23)cc1NC(=O)c1cccc(NC(=O)Nc2cccc(C(=O)Nc3cc(C(=O)Nc4ccc(S(=O)(=O)O)c5cc(S(=O)(=O)O)cc(S(=O)(=O)O)c45)ccc3C)c2)c1 [SURAMIN] as the molecule, how does the IC50 [1] read?
A: The IC50 was 0.025 µM.

Q: What about the IC50 [2] of the same molecule?
A: The IC50 was 0.07 µM.
